In ChEMBL document CHEMBL1124459, “Activity of aromatic substituted phenylpiperazines lacking affinity for dopamine binding sites in a preclinical test of antipsychotic efficacy” (J Med Chem, 1989):

Legend:
[1] = species on record: Rattus norvegicus; experiment: (§1) The percent loss of escape responding was determined for the estimated effective dose 50 values for CAR block; assay type: functional
[2] = target: T1, Adrenergic receptor alpha-1 (Rattus norvegicus, UniProt P15823+P23944+P43140); experiment: Binding affinity against rat Alpha-1 adrenergic receptor.; assay type: protein assay
T1 sequence (P15823 whole entry): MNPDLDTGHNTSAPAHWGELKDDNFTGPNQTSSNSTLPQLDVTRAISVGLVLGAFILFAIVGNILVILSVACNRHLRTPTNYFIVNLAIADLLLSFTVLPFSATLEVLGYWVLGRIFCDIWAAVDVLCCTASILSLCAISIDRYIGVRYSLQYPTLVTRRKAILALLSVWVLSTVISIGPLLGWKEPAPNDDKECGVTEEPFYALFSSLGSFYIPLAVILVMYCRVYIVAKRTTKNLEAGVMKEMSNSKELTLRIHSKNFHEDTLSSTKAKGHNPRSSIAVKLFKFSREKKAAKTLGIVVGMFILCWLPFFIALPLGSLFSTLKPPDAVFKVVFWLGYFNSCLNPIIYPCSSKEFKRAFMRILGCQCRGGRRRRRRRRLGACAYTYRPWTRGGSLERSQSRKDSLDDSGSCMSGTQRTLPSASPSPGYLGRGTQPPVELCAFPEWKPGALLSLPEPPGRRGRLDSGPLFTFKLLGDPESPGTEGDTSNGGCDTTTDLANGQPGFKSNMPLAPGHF
T1 sequence (P23944 whole entry): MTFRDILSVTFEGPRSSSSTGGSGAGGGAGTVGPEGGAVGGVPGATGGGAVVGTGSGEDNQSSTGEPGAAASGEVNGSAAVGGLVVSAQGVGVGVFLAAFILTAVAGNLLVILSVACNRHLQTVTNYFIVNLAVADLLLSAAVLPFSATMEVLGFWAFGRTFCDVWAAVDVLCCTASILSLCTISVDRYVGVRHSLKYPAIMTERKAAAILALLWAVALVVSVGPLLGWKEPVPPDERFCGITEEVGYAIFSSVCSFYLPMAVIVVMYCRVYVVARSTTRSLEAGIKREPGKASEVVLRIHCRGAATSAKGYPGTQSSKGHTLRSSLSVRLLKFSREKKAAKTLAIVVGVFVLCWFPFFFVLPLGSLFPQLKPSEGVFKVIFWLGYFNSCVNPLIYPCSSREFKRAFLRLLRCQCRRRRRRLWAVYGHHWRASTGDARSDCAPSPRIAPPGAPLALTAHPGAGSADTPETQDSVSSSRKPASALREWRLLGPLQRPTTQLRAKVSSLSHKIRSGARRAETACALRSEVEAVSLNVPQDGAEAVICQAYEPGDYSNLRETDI
T1 sequence (P43140 whole entry): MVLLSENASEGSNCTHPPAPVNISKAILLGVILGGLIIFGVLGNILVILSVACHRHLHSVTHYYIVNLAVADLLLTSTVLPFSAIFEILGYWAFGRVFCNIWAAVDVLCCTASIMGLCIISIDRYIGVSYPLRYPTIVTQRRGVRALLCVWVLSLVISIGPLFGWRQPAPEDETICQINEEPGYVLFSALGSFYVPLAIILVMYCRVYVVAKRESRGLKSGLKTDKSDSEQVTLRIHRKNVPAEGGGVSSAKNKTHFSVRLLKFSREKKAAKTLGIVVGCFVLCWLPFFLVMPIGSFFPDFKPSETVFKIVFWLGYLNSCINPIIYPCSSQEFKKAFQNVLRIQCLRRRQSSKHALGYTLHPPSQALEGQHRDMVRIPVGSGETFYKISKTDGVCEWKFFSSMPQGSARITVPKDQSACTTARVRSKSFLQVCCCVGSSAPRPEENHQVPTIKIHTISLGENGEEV

[3] = target: T2, Serotonin 1 (5-HT1) receptor (Rattus norvegicus, UniProt P28564+P30940+P19327+P28565); experiment: Inhibition of [3H]5-HT radioligand binding against 5-hydroxytryptamine 1 receptor; assay type: protein assay
[4] = target: Serotonin 2 (5-HT2) receptor (Rattus norvegicus, UniProt P30994+P08909+P14842); experiment: Binding affinity at rat 5-hydroxytryptamine 2 receptor by [3H]ketanserin displacement.; assay type: protein assay
[5] = target: D(1A) dopamine receptor (Rattus norvegicus, UniProt P18901); experiment: Binding affinity at rat Dopamine receptor D1 by [3H]SCH-23390 displacement.
D(1A) dopamine receptor, sequence (P18901 whole entry): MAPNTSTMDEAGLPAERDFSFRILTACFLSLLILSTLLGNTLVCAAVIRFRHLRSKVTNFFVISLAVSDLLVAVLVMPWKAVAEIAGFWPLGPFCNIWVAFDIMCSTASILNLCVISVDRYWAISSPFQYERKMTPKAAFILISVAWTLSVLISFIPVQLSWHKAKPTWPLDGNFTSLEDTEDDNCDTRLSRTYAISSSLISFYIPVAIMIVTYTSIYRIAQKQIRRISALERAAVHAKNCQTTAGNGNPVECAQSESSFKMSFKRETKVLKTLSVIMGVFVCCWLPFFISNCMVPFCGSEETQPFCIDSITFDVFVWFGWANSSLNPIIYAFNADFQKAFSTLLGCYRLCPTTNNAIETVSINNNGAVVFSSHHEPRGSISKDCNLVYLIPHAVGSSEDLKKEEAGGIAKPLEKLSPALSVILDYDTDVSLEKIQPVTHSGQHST
Summary of the method: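 Rat striatal tissue suspended in 20 mM NaHepes without sucrose, at 250 volumes of the tissue weight. Labelled with [3H]SCH-23390 added as a 3 nM solution. Nonspecific binding set with unlabelled SCH-23390 added as a 30 μM solution. Incubated 20 min. Run in duplicate, with one to five concentration–response curves per compound.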

[6] = test system: Rattus norvegicus; experiment: Effective dose in blocking conditioned avoidance responding (CAR) in the rat when administered intraperitoneally; assay type: functional; details: ip
Summary of the method: (§2)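 Rats trained on a discrete-trial single-lever conditioned avoidance task, dosed ip and tested at the time of peak effect. Each dose was given to 6–12 rats. CAR reduction and loss of escape responding were recorded.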

[7] = target: 5-hydroxytryptamine receptor 1B (Rattus norvegicus, UniProt P28564); experiment: Binding affinity at rat 5-hydroxytryptamine 1B receptor by [3H]5-HT displacement.
5-hydroxytryptamine receptor 1B, sequence (P28564 whole entry): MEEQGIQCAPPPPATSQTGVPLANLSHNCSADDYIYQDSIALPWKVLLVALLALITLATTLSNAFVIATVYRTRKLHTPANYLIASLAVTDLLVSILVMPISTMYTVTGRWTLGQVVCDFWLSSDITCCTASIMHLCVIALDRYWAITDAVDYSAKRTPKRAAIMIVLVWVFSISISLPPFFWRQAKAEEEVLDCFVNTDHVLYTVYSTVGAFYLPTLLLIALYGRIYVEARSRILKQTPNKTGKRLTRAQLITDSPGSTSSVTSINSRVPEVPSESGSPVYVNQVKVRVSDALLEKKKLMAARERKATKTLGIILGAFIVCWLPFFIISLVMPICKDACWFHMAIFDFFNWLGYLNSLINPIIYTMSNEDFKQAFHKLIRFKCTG

[8] = target: T3, 5-hydroxytryptamine receptor 1A (Rattus norvegicus, UniProt P19327)
T3 sequence (P19327 whole entry): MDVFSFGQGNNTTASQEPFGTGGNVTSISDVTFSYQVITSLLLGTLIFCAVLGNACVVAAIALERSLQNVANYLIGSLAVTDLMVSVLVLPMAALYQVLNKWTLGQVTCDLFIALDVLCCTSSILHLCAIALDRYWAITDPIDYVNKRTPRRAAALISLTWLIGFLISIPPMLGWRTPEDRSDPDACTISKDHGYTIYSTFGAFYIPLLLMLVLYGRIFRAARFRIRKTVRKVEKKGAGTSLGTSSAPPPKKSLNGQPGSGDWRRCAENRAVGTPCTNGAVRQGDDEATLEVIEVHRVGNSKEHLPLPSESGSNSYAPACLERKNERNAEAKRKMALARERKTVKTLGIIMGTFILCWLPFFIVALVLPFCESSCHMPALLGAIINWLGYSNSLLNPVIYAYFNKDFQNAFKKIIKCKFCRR

[9] = target: D(2) dopamine receptor (Rattus norvegicus, UniProt P61169); experiment: Binding affinity against rat Dopamine receptor D2.
D(2) dopamine receptor, sequence (P61169 whole entry): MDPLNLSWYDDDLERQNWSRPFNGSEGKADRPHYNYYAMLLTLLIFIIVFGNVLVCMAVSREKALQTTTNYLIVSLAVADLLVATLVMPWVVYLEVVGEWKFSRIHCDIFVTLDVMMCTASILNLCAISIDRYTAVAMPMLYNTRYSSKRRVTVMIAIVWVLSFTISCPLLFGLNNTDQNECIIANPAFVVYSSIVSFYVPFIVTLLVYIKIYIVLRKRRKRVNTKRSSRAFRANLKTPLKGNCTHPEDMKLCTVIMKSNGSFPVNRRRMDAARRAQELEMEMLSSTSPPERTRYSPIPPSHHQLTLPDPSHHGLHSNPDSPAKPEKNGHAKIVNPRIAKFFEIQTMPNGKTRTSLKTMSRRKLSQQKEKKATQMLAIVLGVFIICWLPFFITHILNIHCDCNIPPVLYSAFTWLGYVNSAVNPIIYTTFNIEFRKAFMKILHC

[10] = target: T2, Serotonin 1 (5-HT1) receptor; experiment: Binding affinity determined in radioreceptor binding assay by using [3H]5-HT radioligand against 5-hydroxytryptamine 1 receptor; assay type: protein assay
[11] = species on record: Rattus norvegicus; experiment: as §1; assay type: functional; summary of the method: as §2; remark: listed apart in the source

SMILES: Fc1ccccc1N1CCNCC1
- Loss [1]: 1.6%
- Ki [2]: 0.373 µM
- Ki [3]: 0.0579 µM
- Ki [4]: > 1 µM
- Ki [5]: > 1 µM
- ED50 [6]: 5.1 mg/kg
- Ki [7]: 0.0289 µM
- Ki [8]: 0.043 µM
- Ki [9]: > 1 µM

SMILES: CCCCOc1ccccc1N1CCNCC1
- Loss [1]: 0.2%
- Ki [2]: 0.139 µM
- Ki [3]: 0.0193 µM
- Ki [4]: 0.277 µM
- Ki [5]: > 1 µM
- ED50 [6]: 11.2 mg/kg
- Ki [7]: 0.004 µM
- Ki [8]: 0.0111 µM
- Ki [9]: 0.244 µM

SMILES: O=C(CCCN1CCC(O)(c2ccc(Cl)cc2)CC1)c1ccc(F)cc1 [HALOPERIDOL]
- Loss [1]: 1.7%

SMILES: CCCN(CCC)C1CCc2cccc(O)c2C1 (stereo not drawn) [8-OH-DPAT]
- ED50 [6]: 0.5 mg/kg

SMILES: CN(C)CCCN1c2ccccc2Sc2ccc(Cl)cc21 [CHLORPROMAZINE]
- Loss [1]: 0.2%
- ED50 [6]: 1.8 mg/kg

SMILES: CCc1ccccc1N1CCNCC1
- Ki [2]: 0.096 µM
- Ki [4]: 0.124 µM
- Ki [5]: > 1 µM
- ED50 [6]: 6.8 mg/kg
- Ki [7]: 0.0082 µM
- Ki [10]: 0.0171 µM
- Loss [11]: 2.5%
- Ki [8]: 0.0227 µM
- Ki [9]: 0.449 µM

SMILES: COc1ccccc1N1CCNCC1
- Loss [1]: 1.8%
- Ki [2]: 0.51 µM
- Ki [3]: 0.029 µM
- Ki [4]: > 1 µM
- Ki [5]: > 1 µM
- ED50 [6]: 5.6 mg/kg
- Ki [7]: 0.0173 µM
- Ki [8]: 0.0095 µM

SMILES: c1ccc(C2(N3CCCCC3)CCCCC2)cc1 [PHENCYCLIDINE]
- ED50 [6]: 1 mg/kg

SMILES: CN1CCN(CCCN2c3ccccc3Sc3ccc(C(F)(F)F)cc32)CC1 [TRIFLUOPERAZINE]
- Loss [1]: 1.2%
- ED50 [6]: 0.52 mg/kg

SMILES: CCCCc1ccccc1N1CCNCC1
- Ki [2]: 0.0318 µM
- Ki [4]: 0.204 µM
- Ki [5]: > 1 µM
- ED50 [6]: > 15 mg/kg
- Ki [7]: 0.0084 µM
- Ki [10]: 0.0648 µM
- Ki [8]: 0.0191 µM
- Ki [9]: 0.841 µM

SMILES: CCN(CC)C(=O)[C@@H]1C=C2c3cccc4[nH]cc(c34)C[C@H]2N(C)C1 [LYSERGIDE]
- ED50 [6]: 0.32 mg/kg

SMILES: CCCc1ccccc1N1CCNCC1
- Ki [2]: 0.117 µM
- Ki [4]: 0.232 µM
- Ki [5]: > 1 µM
- ED50 [6]: > 15 mg/kg
- Ki [7]: 0.0159 µM
- Ki [10]: 0.0349 µM
- Ki [8]: 0.0194 µM
- Ki [9]: 0.379 µM

SMILES: O=[N+]([O-])c1cccc(N2CCNCC2)c1
- Loss [1]: 4.3%
- Ki [2]: > 1 µM
- Ki [3]: 0.25 µM
- Ki [4]: 0.419 µM
- Ki [5]: > 1 µM
- ED50 [6]: 5.6 mg/kg
- Ki [7]: 0.0336 µM
- Ki [8]: ~0.322 µM
- Ki [9]: > 1 µM

SMILES: CN1CCN(C2=Nc3cc(Cl)ccc3Nc3ccccc32)CC1 [CLOZAPINE]
- Loss [1]: 12.6%

SMILES: c1ccc(N2CCNCC2)cc1 [PHENYLPIPERAZINE]
- Loss [1]: 6%
- Ki [2]: 0.794 µM
- Ki [3]: 0.149 µM
- Ki [4]: 0.668 µM
- Ki [5]: > 1 µM
- ED50 [6]: 2.7 mg/kg
- Ki [7]: 0.0633 µM
- Ki [8]: 0.149 µM
- Ki [9]: > 1 µM
